Source: ChEMBL document CHEMBL4043110 (Bioorg Med Chem, 2017)
The source made the active and inactive calls. The calls are words filed in the database; no cut-off is given here.

Legend:
BEAS-2B = experiment: Antiproliferative activity against human BEAS2B cells after 72 hrs by MTS assay; format: cell-based
[1] = tested on: Epidermal growth factor receptor (Homo sapiens), P00533 [L858R,T790M]; experiment: Inhibition of EGFR L858R/T790M mutant phosphorylation at Y1086 residue in human H1975 cells up to 1000 nmol/L after 6 hrs by Western blot analysis; format: cell-based
Sequence of Epidermal growth factor receptor (Homo sapiens), P00533 [L858R,T790M] (P00533 whole entry T790M/L858R, looked up): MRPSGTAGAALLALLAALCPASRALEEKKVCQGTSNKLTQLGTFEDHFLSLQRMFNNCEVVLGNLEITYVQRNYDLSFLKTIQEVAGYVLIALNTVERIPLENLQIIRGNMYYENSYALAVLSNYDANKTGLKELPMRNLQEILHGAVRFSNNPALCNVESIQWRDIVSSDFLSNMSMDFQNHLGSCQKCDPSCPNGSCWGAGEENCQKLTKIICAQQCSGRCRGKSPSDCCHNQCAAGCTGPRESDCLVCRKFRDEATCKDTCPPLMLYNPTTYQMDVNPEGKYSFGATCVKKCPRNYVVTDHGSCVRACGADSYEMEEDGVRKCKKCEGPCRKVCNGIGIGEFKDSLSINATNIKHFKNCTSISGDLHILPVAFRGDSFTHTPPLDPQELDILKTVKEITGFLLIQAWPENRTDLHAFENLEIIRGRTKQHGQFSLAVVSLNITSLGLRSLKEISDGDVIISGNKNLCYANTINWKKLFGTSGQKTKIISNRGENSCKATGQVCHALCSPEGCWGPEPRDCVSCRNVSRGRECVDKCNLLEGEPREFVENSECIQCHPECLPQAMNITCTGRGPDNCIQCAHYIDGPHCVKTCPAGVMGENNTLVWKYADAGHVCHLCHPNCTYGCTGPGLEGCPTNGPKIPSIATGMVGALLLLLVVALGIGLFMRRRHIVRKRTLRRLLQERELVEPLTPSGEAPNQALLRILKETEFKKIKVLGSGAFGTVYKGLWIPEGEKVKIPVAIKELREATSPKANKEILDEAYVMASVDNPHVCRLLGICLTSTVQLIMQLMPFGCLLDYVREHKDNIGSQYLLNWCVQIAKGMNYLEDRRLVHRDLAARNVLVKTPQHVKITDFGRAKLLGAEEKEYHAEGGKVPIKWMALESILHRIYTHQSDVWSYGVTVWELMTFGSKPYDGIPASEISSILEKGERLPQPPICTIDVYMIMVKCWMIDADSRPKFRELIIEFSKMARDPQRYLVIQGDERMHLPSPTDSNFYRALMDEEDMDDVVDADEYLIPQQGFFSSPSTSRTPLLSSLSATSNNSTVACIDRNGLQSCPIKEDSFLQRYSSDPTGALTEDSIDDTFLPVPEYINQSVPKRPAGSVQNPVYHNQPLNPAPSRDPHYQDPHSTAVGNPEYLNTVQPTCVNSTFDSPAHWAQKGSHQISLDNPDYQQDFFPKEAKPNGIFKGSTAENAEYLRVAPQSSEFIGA
Method in brief: (§1)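 The buffer was supplemented with protease inhibitor cocktail, 40 mmol/L sodium fluoride and 1 mmol/L sodium orthovanadate. Protein was quantified by BCA before immunoblotting.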

[2] = molecular target: T1, Epidermal growth factor receptor (Homo sapiens, UniProt P00533); experiment: Inhibition of wild-type EGFR phosphorylation at Y1086 residue in human LoVo cells up to 1000 nmol/L after 6 hrs by Western blot analysis; format: cell-based; method in brief: as §1
T1 sequence (P00533 whole entry): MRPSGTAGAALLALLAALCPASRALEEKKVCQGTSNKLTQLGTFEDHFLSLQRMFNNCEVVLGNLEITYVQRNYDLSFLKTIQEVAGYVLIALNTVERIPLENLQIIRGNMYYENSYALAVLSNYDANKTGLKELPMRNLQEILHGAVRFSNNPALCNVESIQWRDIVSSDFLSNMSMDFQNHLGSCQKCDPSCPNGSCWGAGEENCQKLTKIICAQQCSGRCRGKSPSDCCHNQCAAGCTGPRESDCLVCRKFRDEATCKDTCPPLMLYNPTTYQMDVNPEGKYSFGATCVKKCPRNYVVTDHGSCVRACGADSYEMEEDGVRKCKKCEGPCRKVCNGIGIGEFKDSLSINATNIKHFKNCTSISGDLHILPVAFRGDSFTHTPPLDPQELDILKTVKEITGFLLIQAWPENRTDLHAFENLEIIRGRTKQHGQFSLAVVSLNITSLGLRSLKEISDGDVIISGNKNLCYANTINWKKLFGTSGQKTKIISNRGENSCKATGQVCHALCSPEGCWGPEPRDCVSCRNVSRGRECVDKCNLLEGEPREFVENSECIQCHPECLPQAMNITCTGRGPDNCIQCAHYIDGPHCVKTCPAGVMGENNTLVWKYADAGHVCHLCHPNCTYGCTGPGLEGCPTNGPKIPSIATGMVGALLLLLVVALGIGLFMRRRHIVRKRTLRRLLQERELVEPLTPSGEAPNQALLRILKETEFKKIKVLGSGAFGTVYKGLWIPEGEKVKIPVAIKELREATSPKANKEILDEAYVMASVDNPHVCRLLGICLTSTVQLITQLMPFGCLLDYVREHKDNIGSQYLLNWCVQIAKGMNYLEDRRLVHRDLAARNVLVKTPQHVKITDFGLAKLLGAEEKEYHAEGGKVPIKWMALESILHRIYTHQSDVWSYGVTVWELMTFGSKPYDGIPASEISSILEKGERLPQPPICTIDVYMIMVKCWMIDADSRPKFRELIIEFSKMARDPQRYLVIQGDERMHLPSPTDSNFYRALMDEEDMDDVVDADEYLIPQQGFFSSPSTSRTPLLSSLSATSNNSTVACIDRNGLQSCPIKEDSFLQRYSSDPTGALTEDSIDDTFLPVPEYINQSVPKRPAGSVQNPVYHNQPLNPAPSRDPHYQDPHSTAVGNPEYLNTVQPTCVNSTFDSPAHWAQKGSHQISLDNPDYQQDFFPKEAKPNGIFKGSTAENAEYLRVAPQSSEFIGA

NCI-H1975 [3] = experiment: Antiproliferative activity against human NCI-H1975 cells harboring EGFR L858R/T790M double mutant after 72 hrs by MTS assay; format: functional, cell-based; details: NCI-H1975, 72 h
Method in brief: (§2)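 NCI-H460, PC9 or NCI-H1975 cells were grown in RPMI 1640 with 10% FBS at 37 °C and 5% CO2, and used at passages 3–5 from thawing. Exponentially growing cells were seeded at 7000 cells/well. After 24 h the medium was replaced with medium containing a 3-fold serial dilution of compound in DMSO, and cells were incubated 72 h at 37 °C. MTS was added for 2 h and A490 read. Samples were run in triplicate and repeated at least three times.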

NCI-H460 = experiment: Antiproliferative activity against human NCI-H460 cells after 72 hrs by MTS assay; format: functional, cell-based; details: NCI-H460, 72 h; method in brief: as §2
Homo sapiens = species on record: Homo sapiens; experiment: Selectivity index, ratio of IC50 for wild type EGFR (unknown origin) to IC50 for EGFR L858R/T790M double mutant (unknown origin)
[4] = molecular target: Epidermal growth factor receptor (Homo sapiens, UniProt P00533, L858R/T790M); experiment: Inhibition of EGFR L858R/T790M mutant (unknown origin) using Tyr 4 peptide as substrate in presence of ATP by Z-LYTE kinase assay
Sequence of Epidermal growth factor receptor (Homo sapiens, UniProt P00533, L858R/T790M) (P00533 25-1210 T790M/L858R limits assumed): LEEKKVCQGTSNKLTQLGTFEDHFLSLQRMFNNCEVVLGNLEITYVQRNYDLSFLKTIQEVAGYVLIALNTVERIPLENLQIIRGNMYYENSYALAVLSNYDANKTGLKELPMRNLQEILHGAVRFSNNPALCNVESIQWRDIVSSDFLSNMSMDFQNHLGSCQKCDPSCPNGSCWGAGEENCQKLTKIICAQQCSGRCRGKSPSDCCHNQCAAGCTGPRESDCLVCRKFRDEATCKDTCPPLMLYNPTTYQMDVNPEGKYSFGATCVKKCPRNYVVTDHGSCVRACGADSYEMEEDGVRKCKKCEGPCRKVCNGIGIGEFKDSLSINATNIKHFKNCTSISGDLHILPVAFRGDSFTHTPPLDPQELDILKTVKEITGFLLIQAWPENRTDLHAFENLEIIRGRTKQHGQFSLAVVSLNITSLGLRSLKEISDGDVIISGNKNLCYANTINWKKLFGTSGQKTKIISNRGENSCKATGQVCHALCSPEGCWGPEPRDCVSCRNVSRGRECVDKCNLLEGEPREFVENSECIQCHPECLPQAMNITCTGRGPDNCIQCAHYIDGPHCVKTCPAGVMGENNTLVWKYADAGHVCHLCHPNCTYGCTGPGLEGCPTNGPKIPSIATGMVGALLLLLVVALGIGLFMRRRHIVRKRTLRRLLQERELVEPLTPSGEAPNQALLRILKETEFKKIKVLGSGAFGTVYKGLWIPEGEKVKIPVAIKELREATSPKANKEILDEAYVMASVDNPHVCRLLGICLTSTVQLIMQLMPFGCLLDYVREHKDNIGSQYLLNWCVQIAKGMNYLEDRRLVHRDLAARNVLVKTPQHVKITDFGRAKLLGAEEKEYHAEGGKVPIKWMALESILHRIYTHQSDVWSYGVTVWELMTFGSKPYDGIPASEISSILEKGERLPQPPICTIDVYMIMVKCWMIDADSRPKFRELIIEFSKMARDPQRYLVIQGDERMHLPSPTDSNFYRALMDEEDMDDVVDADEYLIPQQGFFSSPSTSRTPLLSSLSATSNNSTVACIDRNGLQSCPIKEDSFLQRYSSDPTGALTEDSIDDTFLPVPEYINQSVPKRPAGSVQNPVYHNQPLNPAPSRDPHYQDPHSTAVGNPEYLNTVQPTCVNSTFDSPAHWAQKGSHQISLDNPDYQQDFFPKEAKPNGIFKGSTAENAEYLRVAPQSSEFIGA

[5] = molecular target: T1, Epidermal growth factor receptor; experiment: Inhibition of wild-type EGFR in human LoVo cells assessed as inhibition of ERK phosphorylation at P-p44/42 residue up to 1000 nmol/L after 6 hrs by Western blot analysis; format: cell-based; method in brief: as §1
[6] = tested on: Epidermal growth factor receptor (Homo sapiens), P00533 [L858R,T790M]; experiment: Inhibition of EGFR L858R/T790M mutant in human H1975 cells assessed as inhibition of AKT phosphorylation at S473 residue up to 1000 nmol/L after 6 hrs by Western blot analysis; format: cell-based; method in brief: as §1
PC-9 = experiment: Antiproliferative activity against human PC9 cells harboring EGFR exon 19 deletion mutant after 72 hrs by MTS assay; format: functional, cell-based; details: PC-9, 72 h; method in brief: as §2
[7] = tested on: Epidermal growth factor receptor (Homo sapiens), P00533 [UNDEFINED MUTATION]; experiment: Inhibition of EGFR exon 19 deletion mutant phosphorylation at Y1086 residue in human PC9 cells up to 1000 nmol/L after 6 hrs by Western blot analysis; format: cell-based; method in brief: as §1
Sequence of Epidermal growth factor receptor (Homo sapiens), P00533 [UNDEFINED MUTATION] (P00533 whole entry, looked up, stated change not applied): as the sequence (P00533 whole entry) above

[8] = tested on: Epidermal growth factor receptor (Homo sapiens), P00533 [L858R,T790M]; experiment: Inhibition of EGFR L858R/T790M mutant in human H1975 cells assessed as inhibition of ERK phosphorylation at P-p44/42 residue up to 1000 nmol/L after 6 hrs by Western blot analysis; format: cell-based; method in brief: as §1
[9] = molecular target: T1, Epidermal growth factor receptor; experiment: Inhibition of wild-type EGFR in human LoVo cells assessed as inhibition of AKT phosphorylation at S473 residue up to 1000 nmol/L after 6 hrs by Western blot analysis; format: cell-based; method in brief: as §1
[10] = tested on: Epidermal growth factor receptor (Homo sapiens), P00533 [UNDEFINED MUTATION]; experiment: Inhibition of EGFR exon 19 deletion mutant in human PC9 cells assessed as inhibition of AKT phosphorylation at S473 residue up to 1000 nmol/L after 6 hrs by Western blot analysis; format: cell-based; method in brief: as §1
[11] = tested on: Epidermal growth factor receptor (Homo sapiens), P00533 [UNDEFINED MUTATION]; experiment: Inhibition of EGFR exon 19 deletion mutant in human PC9 cells assessed as inhibition of ERK phosphorylation at P-p44/42 residue up to 1000 nmol/L after 6 hrs by Western blot analysis; format: cell-based; method in brief: as §1
[12] = Solubility of the compound in PBS at pH 7.4; format: physicochemical
[13] = molecular target: T1, Epidermal growth factor receptor; experiment: Inhibition of wild-type EGFR (unknown origin) using Tyr 4 peptide as substrate in presence of ATP by Z-LYTE kinase assay
Mus musculus = experiment: Toxicity in nude mouse assessed as effect on body weight at 5 mg/kg/day, ig administered once daily for 30 days; format: organism-based; details: in vivo, po, 720 h
NCI-H1975 [14] = experiment: Antitumor activity against human NCI-H1975 cells harboring L858R/T790M mutant xenografted in nude mouse at 5 mg/kg/day, ig administered once daily for 30 days measured every 2 days of dosing; format: functional, organism-based
Method in brief: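 Female nude mice (6–8 weeks) were injected subcutaneously in the right flank with NCI-H1975 cells (1 × 10^6/mouse). Once tumors reached about 150–200 mm3, mice were randomized (n = 10 per group). They were dosed intragastrically at 5 mg/kg/day for 30 consecutive days, or given vehicle DMSO/Cremophor-EL/PBS (1:1:8). Tumor length and width were measured by caliper every two days, and volume = width × width × length/2.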

SMILES: C=CC(=O)Nc1cc(Nc2nccc(-c3cn(C)c4c(F)cccc34)n2)c(OC)cc1N(C)CCN(C)C
- IC50 (BEAS-2B): 15.6 µM
- inhibition [1]: Active
- inhibition (INH) [2]: Not Active
- IC50 (NCI-H1975 [3]): 32.9 nM
- IC50 (NCI-H460): 875 nM
- Ratio IC50 (Homo sapiens): 29.2
- IC50 [4]: 6 nM
- inhibition (INH) [5]: Not Active
- inhibition [6]: Active
- IC50 (PC-9): 20.5 nM
- inhibition [7]: Active
- inhibition [8]: Active
- inhibition (INH) [9]: Not Active
- inhibition [10]: Active
- inhibition [11]: Active
- solubility [12]: < 100 µg/mL
- IC50 [13]: 175 nM

SMILES: C=CC(=O)Nc1cc(Nc2nccc(-c3cn(C)c4c(F)cccc34)n2)c(OC)cc1N(C)CC[N+](C)(C)[O-]
- IC50 (BEAS-2B): 28.4 µM
- inhibition [1]: Active
- inhibition (INH) [2]: Not Active
- IC50 (NCI-H1975 [3]): 89.9 nM
- IC50 (NCI-H460): 1140 nM
- Ratio IC50 (Homo sapiens): 33.4
- IC50 [4]: 17.8 nM
- inhibition (INH) [5]: Not Active
- inhibition [6]: Active
- IC50 (PC-9): 46.7 nM
- inhibition [7]: Active
- inhibition [8]: Active
- inhibition (INH) [9]: Not Active
- inhibition [10]: Active
- inhibition [11]: Active
- solubility [12]: > 10000 µg/mL
- IC50 [13]: 595 nM

SMILES: C=CC(=O)Nc1cc(Nc2nccc(-c3cn(C)c4ccc(F)cc34)n2)c(OC)cc1N(C)CCN(C)C
- IC50 (BEAS-2B): 7.9 µM
- inhibition [1]: Active
- inhibition (INH) [2]: Not Active
- IC50 (NCI-H1975 [3]): 15.3 nM
- IC50 (NCI-H460): 430 nM
- Ratio IC50 (Homo sapiens): 34.3
- IC50 [4]: 4.9 nM
- inhibition (INH) [5]: Not Active
- inhibition [6]: Active
- IC50 (PC-9): 8.1 nM
- inhibition [7]: Active
- inhibition [8]: Active
- inhibition (INH) [9]: Not Active
- inhibition [10]: Active
- inhibition [11]: Active
- solubility [12]: < 100 µg/mL
- IC50 [13]: 166 nM

SMILES: C=CC(=O)Nc1cc(Nc2nccc(-c3cn(C)c4ccc(F)cc34)n2)c(OC)cc1N(C)CC[N+](C)(C)[O-]
- IC50 (BEAS-2B): 15.7 µM
- inhibition [1]: Active
- inhibition (INH) [2]: Not Active
- IC50 (NCI-H1975 [3]): 45.6 nM
- IC50 (NCI-H460): 892 nM
- Ratio IC50 (Homo sapiens): 35
- IC50 [4]: 10.2 nM
- inhibition (INH) [5]: Not Active
- inhibition [6]: Active
- IC50 (PC-9): 26.2 nM
- inhibition [7]: Active
- inhibition [8]: Active
- inhibition (INH) [9]: Not Active
- inhibition [10]: Active
- inhibition [11]: Active
- solubility [12]: < 100 µg/mL
- IC50 [13]: 357 nM

SMILES: C=CC(=O)Nc1cc(Nc2nccc(-c3cn(C)c4ccccc34)n2)c(OC)cc1N(C)CC[N+](C)(C)[O-]
- Activity (Mus musculus): Non-Toxic
- IC50 (BEAS-2B): 15.1 µM
- inhibition [1]: Active
- inhibition (INH) [2]: Not Active
- IC50 (NCI-H1975 [3]): 17.4 nM
- IC50 (NCI-H460): 611 nM
- Ratio IC50 (Homo sapiens): 49.9
- IC50 [4]: 6.4 nM
- inhibition (INH) [5]: Not Active
- inhibition [6]: Active
- Activity (NCI-H1975 [14]): Active
- IC50 (PC-9): 16.1 nM
- inhibition [7]: Active
- inhibition [8]: Active
- inhibition (INH) [9]: Not Active
- inhibition [10]: Active
- inhibition [11]: Active
- solubility [12]: > 10000 µg/mL
- IC50 [13]: 318 nM

SMILES: C=CC(=O)Nc1cc(Nc2nccc(-c3cn(C)c4ccccc34)n2)c(OC)cc1N(C)CCN(C)C [OSIMERTINIB]
- IC50 (BEAS-2B): 14.9 µM
- IC50 (NCI-H460): 416 nM
- solubility [12]: < 100 µg/mL
